# In the library only some 4.7% were active in any assay of this set; here they are far more common.
# ADAM10 inh – inhibits human ADAM10; recombinant ADAM10, EDANS/DABCYL FRET peptide cleavage, 3 h; actives 0.62% (n = 370,000); inhibition, % at 7 µM; O14672;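 active means inhibition above a per-campaign cutoff equal to the mean of compounds falling between control-based bounds plus 3 SD, cut at about 20% in these data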;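 further: 0% = DMSO wells while the 100% control is not disclosed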
# Target sequence (O14672 214-748 limits assumed): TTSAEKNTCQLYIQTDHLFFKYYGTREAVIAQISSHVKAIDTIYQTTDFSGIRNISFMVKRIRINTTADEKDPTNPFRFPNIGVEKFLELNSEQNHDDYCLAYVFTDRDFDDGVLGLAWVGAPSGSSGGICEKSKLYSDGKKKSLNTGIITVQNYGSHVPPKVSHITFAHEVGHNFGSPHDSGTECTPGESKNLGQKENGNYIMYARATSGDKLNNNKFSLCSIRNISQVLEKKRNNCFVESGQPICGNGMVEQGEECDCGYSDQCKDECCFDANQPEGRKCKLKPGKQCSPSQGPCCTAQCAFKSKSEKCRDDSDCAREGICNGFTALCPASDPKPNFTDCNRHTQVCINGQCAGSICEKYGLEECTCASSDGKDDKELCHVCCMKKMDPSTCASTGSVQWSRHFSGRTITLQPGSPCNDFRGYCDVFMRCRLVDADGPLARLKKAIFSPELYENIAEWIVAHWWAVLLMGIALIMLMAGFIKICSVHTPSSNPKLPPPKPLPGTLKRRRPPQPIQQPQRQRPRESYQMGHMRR
# ADAM17 inh – inhibits human ADAM17. P78536. recombinant ADAM17, EDANS/DABCYL FRET peptide cleavage. inhibition, % at 6.95 µM. actives 0.83% (n = 370,000). AID 720648;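 active means inhibition above the mean of compounds lying between control limits plus 3 SD, set per campaign, cut at about 8.5% in these data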;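 further: 0% = DMSO-only wells as the low control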
# SKN-1 block – inhibitors of C. elegans SKN-1; inhibition, % at 21.8 µM; C. elegans VP596 Pgst-4::GFP/RFP ratio, acrylamide-induced, 24 h; actives 0.49% (n = 360,000);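 active means interference check ratio from 0.5 to 1.5 plus GFP to RFP signal ratio inhibition reaching or exceeding a fixed threshold, cut at about 30% in these data, passing the limit was not always enough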
# MT1-MMP act inh – MT1-MMP (human) activation inhibition. AID 651647. actives 0.061% (n = 360,000). P50281. HT1080 RFP-PRO-GFP cells, GFP/RFP ratio fluorescence, overnight; percent of plate control window, DMSO zero. GFP/RFP ratio change, % at 20 µM;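 active means GFP/RFP ratio change of at least 30% with cell ATP level not reduced by more than half and red fluorescence within 50% of control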
#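 Read-out: GFP/RFP fluorescence ratio; Test system: RFP-PRO-GFP reporter HT1080 cells; Compound dosing: single-point 20 µM compound, 1% DMSO; Times: overnight compound exposure at 37 °C.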
# MPTP inh – inhibitors of mitochondrial permeability transition pore; isolated mouse mitochondria, Ca2+ swelling absorbance, 30 min; inhibition, % at 10 µM; actives 1.4% (n = 360,000); AID 602449;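 active means inhibition of 50% or more, scaled per plate between neutral and stimulator controls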;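 further: 0% = DMSO wells given calcium and 100% = 1 mM EGTA wells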
# GRIN3A LBD mod – NR3A (human) ligand-binding domain modulation; NR3A LBD differential scanning fluorimetry, Tm shift; 0% = protein alone, 100% = glycine-bound protein; actives 2.5% (n = 340,000); Tm shift relative to glycine control, % at 25 µM;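 active means melting temperature shift of at least 10% of the positive control shift, at one fixed dose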
# * marks the source's active call; other numbers are inactive results; · = not tested or not shown.
SMILES,ADAM10 inh,ADAM17 inh,SKN-1 block,MT1-MMP act inh,MPTP inh,GRIN3A LBD mod
COc1ccc(CC(=O)Nc2c3c(nn2C(C)(C)C)CS(=O)(=O)C3)cc1,-0.4,-2.3,15.1,-0.7,0.6,14.1*
CCOc1ccc(/C=N/NC(=O)CC(=O)Nc2ccc(Cl)c(Cl)c2)cc1,3.6,-4.7,3.2,-2.3,6.0,19.5*
Cc1ccc(N/C=C/C(=O)c2cccs2)cc1,-9.3,1.9,41.9*,-3.3,0.9,-22.3
COc1ccc(C2C(C#N)=C(C)NC3=C2C(=O)c2ccccc23)cc1 (stereo not drawn),-16.7,-6.9,5.7,-0.9,0.7,-5.0
C[C@@]12C(=O)N(Cc3ccccc3)CC(=O)N1[C@H](/C=C/c1ccccc1)[C@@H]1C(=O)N(c3ccccc3)C(=O)[C@@H]12,7.9,-1.9,·,·,·,1.4
Cc1cccc(NC(=S)/N=C(\N)Nc2nc(C)c3cc(C)ccc3n2)c1,-18.7,-6.7,10.6,-9.6,3.7,20.3*
COC(=O)c1[nH]c2ccccc2c1NC(=O)C(C)N1CCN(C(=O)c2ccco2)CC1 (stereo not drawn),-11.3,-6.5,7.5,0.8,-1.3,0.9
O=C(OCC(=O)c1c[nH]c2ccccc12)c1cc2ccccc2cc1O,-10.3,-4.6,5.7,1.1,1.8,32.2*
CCN(CC)c1ccc(C(=C2C=CC(=[N+](CC)CC)C=C2)c2ccccc2)cc1,-15.5,3.8,-54.4,-34.4,-9.4,-88.4
CCOC(=O)c1ccc(S(=O)(=O)N2CCC(C(=O)NCc3ccccc3OC)CC2)cc1,-3.9,-4.4,-0.9,1.4,0.7,1.8
Cc1ccc(C(=O)CNc2ccc(Br)cc2)cc1,1.1,-3.1,-21.6,0.8,3.1,0.6
COc1cc2c(cc1OC)C(c1ccccc1)N(C(=O)CCl)CC2 (stereo not drawn),-9.1,-2.8,33.7*,0.5,0.2,-1.6
Oc1ccccc1-c1nc(NCc2ccccc2)c2ccccc2n1,-0.7,-0.7,-15.6,-3.6,2.4,16.3*
CN(C)S(=O)(=O)c1cccc(-c2nn(-c3ccccc3)cc2/C=C(/C#N)C(=O)NCc2ccco2)c1,-9.3,-2.0,0.1,3.2,-1.3,15.5*
Cn1c(=O)c2c(SCC(=O)NCCc3ccccc3)nc(C3CC3)nc2n(C)c1=O,·,·,·,·,·,-0.9
Oc1cc2c(cc1C(c1ccc(Br)cc1)N1CCCC1)OCO2 (stereo not drawn),1.7,-1.5,11.0,0.0,-5.2,29.2*
Cc1cc(NC(=O)CCC(=O)N(C(C(=O)NC(C)(C)C)c2ccccc2Cl)C(C)(C)C)no1 (stereo not drawn),0.7,0.2,-7.1,-4.8,-0.6,-2.0
Cc1cc(C(=O)CN2C(=O)NC3(CCCc4ccccc43)C2=O)c(C)n1Cc1ccccc1 (stereo not drawn),-5.7,4.2,35.8*,-0.2,0.0,-1.7
CC(C)NC(=O)Cn1cnc2c(cnn2-c2ccc(F)cc2)c1=O,-2.6,1.4,1.6,-3.8,-0.5,-2.6
CCN(CC)Cc1c(C(=O)N/N=C/c2ccc(OCc3ccccc3C)cc2)nnn1-c1nonc1N,3.0,-0.3,11.1,2.2,1.7,32.7*
Cc1ccc(NC(=O)CNC(=O)Cc2cccc3ccccc23)nc1,-11.8,-2.0,3.3,0.6,-0.3,-1.9
CCN(CC)C1=CC2=CC(=C(C#N)C#N)CCC2CC1 (stereo not drawn),-16.6,-1.0,-59.0,-19.9,2.5,-3.3
CCn1c(CSc2nnc(-c3ccncc3)n2CCOC)nc2cc(C(=O)O)ccc21,-2.0,-1.4,38.2*,22.2,1.3,0.0
Cc1cc(C(C#N)c2ccccc2F)n2ncnc2n1 (stereo not drawn),-35.7,-14.3,1.2,-6.3,1.6,14.6*
CCOc1ccc2nc(N/C(N)=N/C(=S)Nc3ccc(OC)cc3)nc(C)c2c1,-44.0,-16.0,11.3,-5.7,-2.2,27.3*
SMILES,ADAM10 inh,ADAM17 inh,SKN-1 block,MT1-MMP act inh,MPTP inh,GRIN3A LBD mod
Cc1nc(C)c(-c2csc(Nc3cccc(O)c3)n2)s1,-8.9,-6.7,5.7,-3.7,2.6,20.1*
COc1ccc(OC)c(-c2csc(NC(=O)Cc3cc(OC)c(OC)c(OC)c3)n2)c1,5.8,-1.1,3.7,-5.8,3.8,-3.3
COc1cccc(C(=O)Nc2nnc(SCC(=O)Nc3ccc(NC(C)=O)cc3)s2)c1,-3.0,1.3,30.4,-0.9,-0.3,36.8*
CCC(c1nnnn1CCOC)N1CCN(Cc2ccccc2OC)CC1 (stereo not drawn),4.0,-4.9,-25.8,3.1,-3.7,15.1*
COCC(C)n1c(COc2ccccc2F)nnc1SCc1c(C)noc1C (stereo not drawn),-2.7,-5.2,-1.4,6.7,2.0,0.4
CC(C)C[C@H](NC(=O)c1[nH]cnc1C(=O)Nc1ccc(CNC(=O)OC(C)(C)C)cc1)C(=O)OCc1ccccc1,5.1,-1.3,18.6,6.1,-2.3,36.2*
COc1cccc2cc(C(=O)CC3(O)C(=O)N(Cc4ccccc4)c4ccccc43)c(=O)oc12 (stereo not drawn),-0.6,-2.0,19.1,-5.3,4.8,15.2*
O=C(Nc1ccc(S(=O)(=O)Nc2ccccn2)cc1)c1cccc([N+](=O)[O-])c1,0.1,-1.8,0.5,1.3,-1.3,-9.9
CN(CC(=O)Nc1cccc(F)c1)C(=O)CCCc1nc2ccccc2c(=O)[nH]1,-4.8,-4.6,1.7,1.4,-0.4,-0.3
COc1cccc(NC(=O)Cn2c(=O)oc3cc(S(=O)(=O)N4CCCC4)ccc32)c1,-8.9,-5.2,-8.0,2.8,2.6,-1.6
O=C(Cc1ccccc1)Nc1scc(-c2ccccc2)c1C(=O)N1CCOCC1,·,·,-29.0,-8.5,-0.6,-0.1
CCN(c1ccccc1)S(=O)(=O)c1cc(NC(=O)CN2CCN(C)CC2)ccc1Cl,-2.3,-0.8,5.6,-3.2,-0.8,-0.2
Cc1cccc(N=C2NN=C(c3ccc4c(c3)OCCO4)CS2)c1,0.5,-1.5,-2.4,-6.8,-1.9,3.4
O=C(CSc1nnc(NC(=O)C2CC2)s1)Nc1cccc(F)c1,2.6,-1.4,-6.1,-0.6,0.6,14.5*
NC(=S)NNC(=O)c1cc(C(F)(F)F)cc(C(F)(F)F)c1,1.1,-1.4,10.6,0.4,3.8,31.1*
CC(=O)N1CCc2cc(N=NC3=C(O)CC(C)(C)CC3=O)ccc21,7.9,3.1,18.7,-0.7,0.3,-2.5
O=C1NN=C(c2ccccc2)CC1c1ccc(Cl)cc1Cl (stereo not drawn),0.9,-0.3,-8.3,-0.5,-0.9,-0.4
O=C(N/N=C/c1cccc(O)c1)N/N=C/c1cccc(O)c1,1.6,-2.3,14.5,·,0.1,10.0*
CCc1nc2ccc(C(=O)Nc3cccc(NS(C)(=O)=O)c3)cn2c1N(C)CCCc1ccccc1,2.7,3.0,8.1,1.3,0.8,·
O=C(COC(=O)/C=C/c1cc(Br)ccc1F)Nc1ccc2[nH]c(=O)[nH]c2c1,-13.5,-3.1,11.7,4.8,-2.4,10.1*
